Source: PubChem BioAssay (several laboratories)
NPY Y2 blocker – NPY-Y2 (human) receptor antagonism. P49146. NPY-Y2 expressing cells, antagonist mode. inhibition, % at 2.7 µM. 0.99% of 140,000 active; in the data active = inhibition above about 17%;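 also: 0% = vehicle with agonist challenge and 100% = reference antagonist with challenge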
Furin inhibitor – human furin inhibition. AID 463115. P09958. inhibition, % at 20 µM or 30 µM. 0.061% of 220,000 active. purified furin, fluorogenic substrate cleavage; in the data active = inhibition above about 25%
NPY-Y1 PAM-ag – potentiators or agonists of human neuropeptide Y receptor Y1; P25929; NPY-Y1 expressing cells, potentiator/agonist activation; activation, % at 3.6 µM; 0.37% of 220,000 active; AID 1304; in the data active = activation above about 33%, passing the limit was not always enough;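 also: cells stimulated with NPY at EC10 then isoproterenol at EC100; 0% = low agonist plus stimulus and 100% = saturating agonist plus stimulus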
NPY Y1 blocker – blocks the human neuropeptide Y Y1 receptor; P25929; HEK293-CNG Y1 cells, membrane potential fluorescence; NPY at EC95, then isoproterenol; inhibition, % at 3.6 µM; 1% of 200,000 active;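 active = inhibition above the campaign mean inhibition of all tested compounds plus 3 SD, cut at about 20% in these data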;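 also: 0% = DMSO wells given NPY plus isoproterenol and 100% = isoproterenol alone without NPY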
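Material: HEK293 cells co-expressing NPY Y1 receptor and cyclic-nucleotide gated channel. Timing: compound incubation 1 h at room temperature, readout 45 min post-stimulation. Signal: fluorescence, membrane potential probe.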
KCC2 mod – modulators of human KCC2 chloride dependent transport; Q9H2X9; 2.2% of 190,000 active; B-score of Tl+ flux slope (higher = more flux/activation; lower = inhibition) at 10 µM; AID 1456; KCC2 cells, thallium flux FluoZin-2 fluorescence;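 active = thallium flux slope and its plate-corrected score both differing from the plate sample mean at a set confidence after two filtering rounds, in either direction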;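 also: slope of fluorescence scaled to starting intensity during 10 to 20 s after thallium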
Target sequence (Q9H2X9 whole entry, looked up): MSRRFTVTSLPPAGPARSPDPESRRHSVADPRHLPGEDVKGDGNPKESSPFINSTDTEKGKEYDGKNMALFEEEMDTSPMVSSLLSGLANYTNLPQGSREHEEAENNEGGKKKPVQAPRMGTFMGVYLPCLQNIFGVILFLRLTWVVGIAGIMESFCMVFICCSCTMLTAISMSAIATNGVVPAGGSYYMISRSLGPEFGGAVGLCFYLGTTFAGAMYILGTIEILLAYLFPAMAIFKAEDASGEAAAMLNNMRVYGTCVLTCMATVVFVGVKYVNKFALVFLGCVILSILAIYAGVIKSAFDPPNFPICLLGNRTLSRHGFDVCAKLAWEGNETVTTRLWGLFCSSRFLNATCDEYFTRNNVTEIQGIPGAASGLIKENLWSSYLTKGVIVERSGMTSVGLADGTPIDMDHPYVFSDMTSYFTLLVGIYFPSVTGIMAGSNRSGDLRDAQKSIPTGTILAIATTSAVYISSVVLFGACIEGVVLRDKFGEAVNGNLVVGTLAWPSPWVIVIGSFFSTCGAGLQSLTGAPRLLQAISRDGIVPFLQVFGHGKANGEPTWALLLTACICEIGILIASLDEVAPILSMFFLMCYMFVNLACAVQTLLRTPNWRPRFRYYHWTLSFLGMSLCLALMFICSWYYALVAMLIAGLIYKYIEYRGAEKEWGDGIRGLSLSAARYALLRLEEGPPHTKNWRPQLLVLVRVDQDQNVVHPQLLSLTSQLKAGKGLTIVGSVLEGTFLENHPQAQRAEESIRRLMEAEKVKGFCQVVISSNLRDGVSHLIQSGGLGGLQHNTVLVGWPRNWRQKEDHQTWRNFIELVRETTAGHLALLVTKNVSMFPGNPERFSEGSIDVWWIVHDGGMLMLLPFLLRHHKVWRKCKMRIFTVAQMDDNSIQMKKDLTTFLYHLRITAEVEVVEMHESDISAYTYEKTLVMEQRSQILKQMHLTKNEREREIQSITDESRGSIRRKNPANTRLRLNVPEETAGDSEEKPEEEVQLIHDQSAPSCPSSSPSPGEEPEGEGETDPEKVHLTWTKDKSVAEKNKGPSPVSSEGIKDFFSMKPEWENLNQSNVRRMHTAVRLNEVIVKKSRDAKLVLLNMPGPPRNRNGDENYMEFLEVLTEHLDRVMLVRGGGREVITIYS
NPY2 pot ag – potentiates or activates human NPY-Y2 receptor; 0.45% of 220,000 active; activation, % at 3.6 µM; AID 1359; cells expressing NPY-Y2, potentiator/agonist read-out; P49146; in the data active = activation above about 27%;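 also: cells stimulated with NPY near EC25 plus isoproterenol at EC100; 0% = vehicle plus submaximal agonist and 100% = vehicle plus saturating agonist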
KCC2 sec1 – KCC2 (human) modulation, secondary assay; shares compounds with KCC2 mod; HEK293-KCC2, thallium flux, FluoZin2 fluorescence; active compounds read high; normalised thallium flux (F/F0 slope) at 10 µM; 15% of 3,700 active; AID 1713;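 active = thallium flux slope above the same plate's solvent-only control mean plus 3 SD; inconclusive = the two replicate wells disagree; inactive = no significant difference from solvent-only control wells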
KCC2 bumet counter – thallium flux persisting under bumetanide in KCC2 cells, counter-screen secondary assay; shares compounds with KCC2 mod; HEK293-KCC2 + bumetanide/ouabain, thallium flux FluoZin2; active compounds read high; normalized thallium flux at 10 µM; 49% of 3,700 active; AID 1714;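 active = thallium entry rate above the same plate's blocked-transporter control wells by more than 3 SD; inconclusive = the two repeat wells disagree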;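 also: raw slope of fluorescence over initial fluorescence between 10 and 20 s after thallium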
KCC2 sec2 – KCC2 (human) modulation, second secondary assay. shares compounds with KCC2 mod. HEK293-KCC2, thallium flux FluoZin2 fluorescence; actives lie on both sides; F/F0 rise rate, 10–20 s post-thallium. normalized thallium flux at 10 µM. 23% of 3,700 active. AID 1715;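 active = thallium flux slope more than 3 SD above or below the plate's solvent-only control mean, mostly below; inconclusive = the two repeat wells disagreed; inactive = no significant shift from solvent-only controls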;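 also: raw slope with 0.1% DMSO as baseline and bumetanide as block control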
HEK293 Tl flux – counter-screen for KCC2 modulators: effect in parental HEK293 cells. shares compounds with KCC2 mod. thallium flux FluoZin2, ouabain; baseline-ratio fluorescence slope, 10–20 s after thallium. thallium flux rate (normalised fluorescence) at 10 µM. 46% of 3,700 active;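 active = thallium flux rate significantly above the same plate's solvent-only control wells, beyond their mean plus 3 SD; inconclusive = the two replicate wells gave conflicting results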
KCC2 retest ouab – KCC2 (human) modulation, ouabain retest. shares compounds with KCC2 mod. HEK293-KCC2, thallium flux FluoZin2 fluorescence; bidirectional: low = inhibitor, high = activator. raw Tl+ flux slope (below DMSO = inhibition, above = activation) at 10 µM. 48% of 3,700 active. AID 1717;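 active = thallium flux slope beyond 3 SD from same-plate DMSO control mean in most replicates, usually higher, sometimes lower; inconclusive = repeat tests gave conflicting results; inactive = no significant difference from controls in most replicates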;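 also: slope of initial-normalized fluorescence between seconds 10 and 20 after thallium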
HEK counter2 – acts in parental HEK cells, second KCC2 counter-screen; shares compounds with KCC2 mod; HEK293 parental, thallium flux FluoZin-2 fluorescence slope; thallium flux slope at 10 µM; 33% of 3,700 active;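 active = thallium flux slope above the same plate's solvent-control mean plus 3 SD in both duplicate wells; inconclusive = duplicate wells that disagreed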;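 also: run without ouabain in cells lacking the KCC2 cotransporter; slope of fluorescence scaled to its starting value between 10 and 20 s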
Starred values were filed as active, the others as inactive; ? = inconclusive; / = no result shown. Compounds with a hit are over-represented: about 3.7% of the library has one in this group of screens.

SMILES	NPY Y2 blocker	Furin inhibitor	NPY-Y1 PAM-ag	NPY Y1 blocker	KCC2 mod	NPY2 pot ag	KCC2 sec1	KCC2 bumet counter	KCC2 sec2	HEK293 Tl flux	KCC2 retest ouab	HEK counter2
COc1ccc(-c2nn(-c3ccccc3)cc2/C=C(\CC(=O)O)c2nc3ccccc3s2)cc1OC	/	-21	8	9	-3.8*	-12	0.007	0.006	0.031	?	0.014*	0.01
Cc1ccc(N2CCN(CC(=O)Nc3c(C(=O)C4CC4)oc4ccccc34)CC2)cc1	3	-24	1	3	-0.096	5	/	/	/	/	/	/
COc1ccc(-n2c(-c3ccc(Br)cc3)nc(=S)c3c2CCCC3)cc1	9	-23	-3	2	-1	-3	/	/	/	/	/	/
CCC1=NN2C(=N)/C(=C\c3cccn3-c3ccc(Br)cc3)C(=O)N=C2S1	/	-6	-6	13	11*	-2	0.0075	0.022*	0.033	0.019*	0.025*	0.014*
O=C(CSCc1ccc(Cl)cc1)NCc1ccccn1	2	-16	8	1	-0.23	8	/	/	/	/	/	/
O=C(NC(=S)Nc1ccc2oc(=O)ccc2c1)c1cc2ccccc2o1	/	-19	-5	/	35*	-23	0.016*	0.049*	0.034	0.037*	?	0.017*
O=C(C1CCN(S(=O)(=O)c2cccc3cccnc23)CC1)N1CCN(c2ccc(Cl)cc2)CC1	3	0	27	2	-3.7*	24	0.0083	?	0.031	0.0068	0.021	0.01
c1csc(-c2nn3cnnc3c3ccccc23)c1	/	-14	-3	-2	0.42	1	/	/	/	/	/	/
O=C(Nc1ccc(C(=O)N2CCOCC2)cc1)Nc1cccc2ccccc12	/	-7	-7	-1	-0.063	17	/	/	/	/	/	/
CC(CCc1ccccc1)NC(=O)C1CCCN(c2nnc(-n3cccc3)s2)C1 (stereo unspecified)	5	-12	-35	7	-4.4*	-14	0.0064	0.0049	0.03	0.008	0.015*	0.011
O=C1C2Sc3[nH]c(=O)sc3C(c3ccccc3)C2C(=O)N1c1ccccc1 (stereo unspecified)	-2	-15	23	2	-12*	9	?	0.0052	0.017*	0.0087	?	0.011
CN(C)CCCNC(=O)c1cc(S(=O)(=O)N2CCOCC2)ccc1F	-1	-5	13	1	-0.1	7	/	/	/	/	/	/
CCN(CC)CCCNC(=O)c1cn(CCOC)c(=O)c2c1c1ccccc1n2C	6	-40	-9	1	/	-1	0.0094	?	0.034	0.0075	0.021	0.011
O=c1[nH]c(CSc2ncnc3sc(-c4ccccc4)cc23)nc2ccccc12	/	-5	-26	/	27*	15	0.0069	0.024*	0.031	0.021*	0.032*	0.014*
Oc1ccc(Cl)cc1-c1cc(-c2cccc(Br)c2)n[nH]1	0	-18	28	-3	0.48	11	/	/	/	/	/	/
N#Cc1sc(C(N)=O)c(-c2ccccc2)c1-c1ccccc1	/	-11	15	/	5.1*	20	0.0073	0.0042	0.029	0.0074	0.018	0.01
CSc1nc(SC(C)C(=O)O)c2c3c(sc2n1)COC(C)(C)C3 (stereo unspecified)	/	-20	6	/	4.8*	1	0.0054	0.02*	?	0.032*	0.034*	0.021*
CN1C(=S)SC(C)(C)C1NO (stereo unspecified)	4	-21	-12	11	-4.7*	1	0.0084	0.0045	0.032	0.0075	0.021	0.011
Oc1c(N=NC(=S)Nc2ccccc2F)c2ccccc2n1Cc1ccc(F)cc1	/	-19	8	1	8.3*	-3	0.019	0.03*	0.03	0.013*	0.019	0.014*
O=C(Nc1nc2c(Cl)cccc2s1)c1ccc(Br)o1	5	-14	-31	8	/	-24	?	0.027*	0.033	0.034*	0.031*	0.014*
COc1ccc(OC)c(C2=Nn3c(nnc3C3CCCCC3)SC2)c1	4	-1	-34	4	-1.5	-5	/	/	/	/	/	/
S=C(NN=C1CCCCCC1)Nc1ccc(Cl)cc1	4	-16	4	4	/	-2	/	/	/	/	/	/
Cc1ccc2c(c1)c(N=NC(N)=S)c(O)n2Cc1ccccc1	4	-7	-9	-3	4.3*	-1	0.0051	0.0075*	0.03	0.011*	0.022	0.014*
COc1ccc(C(C)=O)cc1CSc1nnc(-c2ccc(Cl)cc2)n1-c1ccccc1	11	-9	9	8	-1.1	7	/	/	/	/	/	/
C/C(=N\NC(=O)c1ccc(Br)cc1)C1C(=O)c2ccccc2C1=O	3	-6	20	-4	-5.4*	-8	0.0059	0.0045	0.023*	0.0086	?	0.012
SMILES	NPY Y2 blocker	Furin inhibitor	NPY-Y1 PAM-ag	NPY Y1 blocker	KCC2 mod	NPY2 pot ag	KCC2 sec1	KCC2 bumet counter	KCC2 sec2	HEK293 Tl flux	KCC2 retest ouab	HEK counter2
COc1ccccc1CC1S/C(=N/N=C/c2ccco2)NC1=O (stereo unspecified)	/	-27	4	3	0.079	-2	/	/	/	/	/	/
COc1cc(-c2c(C#N)c(N)nc(SCc3ccncc3)c2C#N)cc(OC)c1OC	4	-18	-10	-3	/	6	0.0085	0.0065	0.029	0.0072	?	?
CC(=O)N1CCCc2cc(S(=O)(=O)N(C)Cc3ccccc3)ccc21	1	-23	-5	0	-4*	-12	0.007	0.0065	0.033	0.0045	?	0.011
Cc1ccccc1Cn1cc(NC(=O)c2cc(C3CC3)on2)cn1	/	-3	12	/	/	-5	/	/	/	/	/	/
CC(C)C(=O)N1CCN(c2ccccc2NC(=S)NC(=O)c2cccs2)CC1	/	-24	-12	9	2.8	-5	0.0063	0.0086*	0.028	0.0091*	0.019	?
O=C(OCc1cccc(F)c1)c1ccc2c(=O)n3c(nc2c1)CCC3	/	-7	-22	/	-1.5	-5	/	/	/	/	/	/
CC(=O)N=c1cccc(NC(C)=O)n1O	-2	-27	14	2	0.053	10	/	/	/	/	/	/
O=c1oc2ccccc2c(NCc2cccc(F)c2)c1[N+](=O)[O-]	2	-14	0	-2	/	1	0.0074	0.0057	0.03	0.0066	0.022*	0.01
